Data published in paper PMC3523546 (Journal of Medicinal Chemistry, 2012).
Square brackets hold non-standard residues; d marks the D form. Peptide text beside a SMILES is read from it. * marks the point of attachment. FITC = O=C1OC2(c3ccc(O)cc3Oc3cc(O)ccc32)c2ccc(NC(=S)*)cc21; βAla = NCCC(=O)O

Legend:
LNCaP cells [1] = assay: MTT proliferation assay, LNCaP; assay type: cell-based; conditions: 72 h
How it was run: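 LNCaP cells seeded at 2500 per well on poly-lysine-coated plates in RPMI 1640 with 10% FBS. Medium changed after 24 h, then peptide exposure for 72 h. MTT (1 mg/mL final) incubated 4 h; formazan dissolved in 2-propanol–HCl. Signal normalised to vehicle-treated cells (water, 0.1% DMSO).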

DU145 cells [2] = assay: MTT proliferation assay, DU145; assay type: cell-based; conditions: 72 h
How it was run: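 DU145 cells seeded at 1500 per well in RPMI 1640 with 5% FBS. After 24 h, medium changed and peptide added for 72 h. MTT added (1 mg/mL final) for 4 h, then formazan dissolved in 2-propanol–HCl. Metabolic activity normalised to vehicle (bidistilled water, 0.1% DMSO). IC50 from curve fitting; tabulated IC50 are means of five independent experiments.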

LNCaP cells [3] = assay: Cell cycle analysis; assay type: cell-based; conditions: 200 μM, 96 h
How it was run: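 LNCaP cells (4 × 10^5 per 10 cm dish) grown 24 h untreated, then given vehicle (0.1% DMSO) or 100 or 200 μM peptide in 10% FBS medium for 96 h, with medium changed every 24 h. Cells trypsinised, fixed in ice-cold ethanol (30 min, room temperature), and stained with propidium iodide plus RNaseA in HEPES pH 7.2 buffer. Flow cytometry: ≥10000 gated singlets. Phase percentages taken from living cells. Three experiments in duplicate; unpaired two-tailed t test.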

amino-peptidases = assay: Stability of the peptide to amino-peptidases; assay type: in vitro ADME; conditions: N-terminal Leu replaced by DLeu, versus ML-peptide; unpublished data
DU145 cells [4] = assay: Cellular uptake of FITC peptides by FACS; assay type: cell-based; conditions: for geometric mean of the distribution (GeoMean), range over both wash conditions: DU145, 10 μM FITC peptide, 1 h, FACS
How it was run: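 DU145 cells (4 × 10^5) incubated 1 h in serum-free RPMI with 10 μM FITC-labelled peptide, then pelleted. Pellets washed twice with 0.05% trypsin, 5 min at 37 °C, to strip membrane-bound label. Propidium iodide (10 μg/mL, 2 min) excluded membrane-damaged cells. At least 10000 events acquired per sample, excluding clumps and debris. Uptake reported as geometric mean fluorescence.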

[5] = biological target: T1, P6 Lys hexapeptide inhibitor; assay: enzyme inhibition assay
T1 chain: KLRVKR

[6] = biological target: T2, P6 Leu hexapeptide inhibitor; assay: enzyme inhibition assay
T2 chain: LLRVKR

PC7 prodomain prodomain = biological target: T3, PC7 prodomain prodomain (Homo sapiens, UniProt Q16549); assay: enzyme inhibition assay
T3 chain: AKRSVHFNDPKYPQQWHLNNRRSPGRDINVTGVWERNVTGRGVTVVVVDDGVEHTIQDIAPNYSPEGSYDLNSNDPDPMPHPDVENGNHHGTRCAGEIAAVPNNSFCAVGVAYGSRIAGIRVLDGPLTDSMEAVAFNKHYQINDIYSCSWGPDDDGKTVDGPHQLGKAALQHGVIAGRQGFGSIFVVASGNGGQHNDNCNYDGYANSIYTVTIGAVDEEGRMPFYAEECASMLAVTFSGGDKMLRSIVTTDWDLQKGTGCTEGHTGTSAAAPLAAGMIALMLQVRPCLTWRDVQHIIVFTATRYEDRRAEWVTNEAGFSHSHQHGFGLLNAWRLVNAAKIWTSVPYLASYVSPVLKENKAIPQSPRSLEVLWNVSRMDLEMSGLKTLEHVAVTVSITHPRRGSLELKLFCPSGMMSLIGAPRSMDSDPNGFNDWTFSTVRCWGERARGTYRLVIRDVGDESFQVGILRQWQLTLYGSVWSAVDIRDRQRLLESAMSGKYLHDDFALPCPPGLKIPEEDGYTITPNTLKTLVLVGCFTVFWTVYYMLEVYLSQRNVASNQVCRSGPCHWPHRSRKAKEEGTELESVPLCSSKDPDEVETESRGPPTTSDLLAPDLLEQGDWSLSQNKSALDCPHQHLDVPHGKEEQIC

[7] = biological target: T4, P6 Arg hexapeptide inhibitor; assay: enzyme inhibition assay
T4 chain: RLRVKR

## CC(=O)N[C@@H](CC(C)C)C(=O)N[C@@H](CC(C)C)C(=O)N[C@@H](CC(C)C)C(=O)N[C@@H](CC(C)C)C(=O)N[C@@H](CCCNC(=N)N)C(=O)N[C@H](C(=O)N[C@@H](CCCCN)C(=O)N[C@H](CCCNC(=N)N)C(N)=O)C(C)C [Ac-LLLLRVK[DArg]-NH2] (Ac-LLLLRVK[dR]-NH2)
LNCaP cells [1]
  inhibition of proliferation: poor proliferation inhibitor
DU145 cells [2]
  inhibition of proliferation: poor proliferation inhibitor

## CC(=O)N[C@H](CC(C)C)C(=O)N[C@@H](CC(C)C)C(=O)N[C@@H](CC(C)C)C(=O)N[C@@H](CC(C)C)C(=O)N[C@@H](CCCNC(=N)N)C(=O)N[C@H](C(=O)N[C@@H](CCCCN)C(=O)N[C@@H](CCCNC(=N)N)C(N)=O)C(C)C [Ac-[DLeu]LLLRVKR-NH2]
LNCaP cells [3]
  increase in the G0/G1 population: 10%
amino-peptidases
  stability of the peptide to amino-peptidases: improved stability

## CC(=O)N[C@@H](CCCNC(=N)N)C(=O)N[C@@H](C)C(=O)N[C@@H](CCCNC(=N)N)C(=O)N[C@@H](CCCNC(=N)N)C(=O)N[C@@H](CCCNC(=N)N)C(=O)N[C@@H](CCCCN)C(=O)N[C@@H](CCCCN)C(=O)N[C@@H](CCCNC(=N)N)C(=O)N[C@H](C(N)=O)[C@@H](C)O [reference compound]
LNCaP cells [1]
  inhibition of proliferation: no antiproliferative effects
DU145 cells [2]
  inhibition of proliferation: no antiproliferative effects

## FITC-C8-LLLLRVKR-NH2 ({FITC-C8}-LLLLRVKR-NH2)
DU145 cells [4]
  geometric mean of the distribution (GeoMean), range over both wash conditions: 260.08–261.95
DU145 cells [4]; DU145, FACS
  GeoMean compared to the control FITC-β-Ala-ML-peptide: 5 fold

## FITC-[β-Ala]-LLLLRVKR-NH2 ({FITC-βAla}-LLLLRVKR-NH2)
DU145 cells [4]
  geometric mean of the distribution (GeoMean), range over both wash conditions: 48.90–52.82

B1: PACE4 (protein)
chain: QVRSDPQALYFNDPIWSNMWYLHCGDKNSRCRSEMNVQAAWKRGYTGKNVVVTILDDGIERNHPDLAPNYDSYASYDVNGNDYDPSPRYDASNENKHGTRCAGEVAASANNSYCIVGIAYNAKIGGIRMLDGDVTDVVEAKSLGIRPNYIDIYSASWGPDDDGKTVDGPGRLAKQAFEYGIKKGRQGLGSIFVWASGNGGREGDYCSCDGYTNSIYTISVSSATENGYKPWYLEECASTLATTYSSGAFYERKIVTTDLRQRCTDGHTGTSVSAPMVAGIIALALEANSQLTWRDVQHLLVKTSRPAHLKASDWKVNGAGHKVSHFYGFGLVDAEALVVEAKKWTAVPSQHMCVAASDKRPRSIPLVQVLRTTALTSACAEHSDQRVVYLEHVVVRTSISHPRRGDLQIYLVSPSGTKSQLLAKRLLDLSNEGFTNWEFMTVHCWGEKAEGQWTLEIQDLPSQVRNPEKQGKLKEWSLILYGTAEHPYHTFSAHQSRSRMLELSAPELEPPKAALSPSQVEVPEDEEDYTAQSTPGSANILQTSVCHPECGDKGCDGPNADQCLNCVHFSLGSVKTSRKCVSVCPLGYFGDTAARRCRRCHKGCETCSSRAATQCLSCRRGFYHHQEMNTCVTLCPAGFYADESQKNCLKCHPSCKKCVDEPEKCTVCKEGFSLARGSCIPDCEPGTYFDSELIRCGECHHTCGTCVGPGREECIHCAKNFHFHDWKCVPACGEGFYPEEMPGLPHKVCRRCDENCLSCAGSSRNCSRCKTGFTQLGTSCITNHTCSNADETFCEMVKSNRLCERKLFIQFCCRTCLLAG
[5]
  Ki: 37 nM
[6]
  Ki: 49 nM
PC7 prodomain prodomain
  Ki: 0.34 nM
[7]
  Ki: 40 nM
